Experimental data published in article PMC5473336 (Journal of medicinal chemistry, 2016).
Entries after “also recorded” stand apart in the source; their conditions may differ. Read-outs that look alike come from different tables or passages of the source. Each block holds one compound with its values, some of them ahead of it.

What was measured:
[1] = biological target: T1, RAD51 (Homo sapiens, UniProt Q06609); assay: Fluorescence polarization-based RAD51-DNA binding assay; conditions: for ssDNA binding IC50: Stim: compound is a stimulator
T1 sequence (Q06609 1-339): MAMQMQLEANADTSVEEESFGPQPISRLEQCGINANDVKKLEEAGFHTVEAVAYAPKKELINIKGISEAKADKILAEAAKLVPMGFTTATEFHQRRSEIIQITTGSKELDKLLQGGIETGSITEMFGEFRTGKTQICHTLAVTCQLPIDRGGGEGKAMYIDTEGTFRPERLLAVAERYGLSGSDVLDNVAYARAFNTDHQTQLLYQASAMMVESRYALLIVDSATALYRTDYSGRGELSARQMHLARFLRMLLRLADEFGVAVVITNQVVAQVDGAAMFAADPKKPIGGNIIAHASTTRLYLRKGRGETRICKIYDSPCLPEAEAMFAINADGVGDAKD

[2] = Stability on exposure to air; type: physicochemical; conditions: room temperature; oxidizes to compound 8
[3] = test system: 293-DR-GFP cells; assay: DR-GFP assay of cellular HR activity; type: cell-based, human; conditions: 24 h, relative to 1 and 8
[4] = biological target: T1, RAD51; assay: Gel-based D-loop assay; type: biochemical
[5] = biological target: T2, S. cerevisiae Rad51 and Rad52 proteins (Saccharomyces cerevisiae, UniProt P25454); assay: Gel-based D-loop assay with yeast recombinase; type: biochemical; conditions: selectivity versus human RAD51
T2 sequence (P25454 1-400): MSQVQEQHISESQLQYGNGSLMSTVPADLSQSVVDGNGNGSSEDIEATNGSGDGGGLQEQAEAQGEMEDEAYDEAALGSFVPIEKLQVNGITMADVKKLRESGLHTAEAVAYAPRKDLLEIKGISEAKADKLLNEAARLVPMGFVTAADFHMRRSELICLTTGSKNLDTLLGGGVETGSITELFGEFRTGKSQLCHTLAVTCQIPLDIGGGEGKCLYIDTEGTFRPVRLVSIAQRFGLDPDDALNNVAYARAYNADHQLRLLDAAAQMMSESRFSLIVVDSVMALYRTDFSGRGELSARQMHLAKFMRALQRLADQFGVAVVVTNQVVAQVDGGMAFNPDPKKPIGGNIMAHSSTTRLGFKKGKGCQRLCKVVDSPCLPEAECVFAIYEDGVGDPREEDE

[6] = biological target: E. coli RecA protein (Escherichia coli, UniProt P0A7G6); assay: Gel-based D-loop assay with bacterial recombinase; type: biochemical; conditions: selectivity versus human RAD51
[7] = test system: 293-SA-GFP cells; assay: Single-strand annealing; type: cell-based, human; conditions: concentration range that inhibits HR, 24 h post-transfection
Summary of the method: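 Cells electroporated in Opti-MEM with 37.5 μg/mL I-SceI plasmid (pCBASce) or empty pCAGGS vector at 325 V, 975 μF. Then seeded in complete DMEM + 0.5% DMSO with compound and grown out 24 h. Harvested into PBS with 1 μg/mL 7-AAD for flow cytometry, gating out dead/apoptotic cells by size, shape and 7-AAD. Read-out is the GFP-positive fraction of live cells; three replicates, standard error.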

[8] = test system: 293-DR-GFP cells; assay: RAD51 cytological focus formation after irradiation; type: cell-based, human; conditions: IR-induced, 8 h time course
[9] = test system: U2OS, PC-3, and MCF-7 tumor cell lines; assay: Clonogenic survival assay after ionizing radiation; type: cell-based; conditions: compound given immediately after irradiation, for the duration of outgrowth
Summary of the method: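 X-ray irradiation at 1.5 Gy/min of subconfluent flask cultures, then trypsinized and seeded at 1000–1500 cells/well in complete medium with 0.5% DMSO plus compound at the indicated dose. Grown 7–11 days until colonies reached at least 50 cells, then fixed and stained in 6% glutaraldehyde + 0.5% crystal violet. Colonies counted automatically. PC-3 kept in DMEM:F12 (1:1), 10% FCS, penicillin/streptomycin.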

[10] = test system: 293-SA-GFP cells; conditions: previously demonstrated; cited from earlier work

E. coli RecA protein, sequence (P0A7G6 whole entry): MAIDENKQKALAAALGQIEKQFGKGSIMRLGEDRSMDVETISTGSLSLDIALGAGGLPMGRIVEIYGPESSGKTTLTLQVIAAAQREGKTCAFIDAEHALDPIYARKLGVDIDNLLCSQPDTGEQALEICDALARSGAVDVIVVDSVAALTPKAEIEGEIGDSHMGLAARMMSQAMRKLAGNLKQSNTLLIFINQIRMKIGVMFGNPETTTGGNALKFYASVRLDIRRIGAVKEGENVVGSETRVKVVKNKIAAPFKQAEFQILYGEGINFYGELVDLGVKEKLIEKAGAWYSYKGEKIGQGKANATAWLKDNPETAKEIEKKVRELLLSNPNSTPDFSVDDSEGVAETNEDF

SMILES: COc1ccc2c(c1)NC(c1ccc(N(C)C)cc1)c1cccn1-2 (racemic) [Compound 7, 4-(7-Methoxy-4,5-dihydropyrrolo[1,2-a][13]quinoxalin-4-yl)-N,N-dimethylaniline]
- influence on RAD51-ssDNA binding (in words) [1]: significant stimulatory activity
- ssDNA binding IC50 [1]: Stim
- Emax ([1]; read-out: ssDNA binding max effect, ↑ compound stimulates RAD51-ssDNA binding): 47 ± 33%
- stability when exposed to air (in words) [2]: not stable
- inhibitory activity in cell-based HR assay (in words) [3]: comparable to that of 1 and 8

SMILES: COc1ccc2c(c1)nc(-c1ccc(N(C)C)cc1)c1cccn12 [Compound 8, 4-(7-Methoxypyrrolo[1,2-a]quinoxalin-4-yl)-N,N-dimethylaniline]
- ssDNA binding IC50 [1]: Stim

SMILES: CN(C)c1ccc(-c2nc3ccccc3n3cccc23)cc1 [Compound 9a, N,N-Dimethyl-4-(pyrrolo[1,2-a]quinoxalin-4-yl)aniline]
- influence on RAD51-ssDNA binding (in words) [1]: modest influence
- ssDNA binding IC50 [1]: Stim
- D-loop inhibitory activity (in words) [4]: allow for D-loop inhibition

SMILES: O=[N+]([O-])c1cccc(-c2nc3ccccc3n3cccc23)c1 [Compound 9b, 4-(3-Nitrophenyl)pyrrolo[1,2-a]quinoxaline]
- influence on RAD51-ssDNA binding (in words) [1]: modest influence

SMILES: Nc1cccc(-c2nc3ccccc3n3cccc23)c1 [Compound 9c, 3-(Pyrrolo[1,2-a]quinoxalin-4-yl)aniline]
- D-loop inhibitory activity (in words) [4]: decreased

SMILES: Oc1ccc(-c2nc3ccccc3n3cccc23)cc1 [Compound 9d, 4-(Pyrrolo[1,2-a]quinoxalin-4-yl)phenol]
- D-loop inhibitory activity (in words) [4]: significantly decreased

SMILES: FC(F)(F)Oc1ccc(-c2nc3ccccc3n3cccc23)cc1 [Compound 9e, 4-(4-(Trifluoromethoxy)phenyl)pyrrolo[1,2-a]quinoxaline]
- ssDNA binding IC50 [1]: Stim
- D-loop inhibitory activity (in words) [4]: significantly decreased

SMILES: O=[N+]([O-])c1ccc(-c2nc3ccccc3n3cccc23)cc1 [Compound 9f, 4-(4-Nitrophenyl)pyrrolo[1,2-a]quinoxaline]
- D-loop inhibitory activity (in words) [4]: significantly decreased

SMILES: Nc1ccc(-c2nc3ccccc3n3cccc23)cc1 [Compound 9g, 4-(Pyrrolo[1,2-a]quinoxalin-4-yl)aniline]
- D-loop inhibitory activity (in words) [4]: allow for D-loop inhibition

SMILES: CCNc1ccc(-c2nc3ccccc3n3cccc23)cc1 [Compound 9h, N-Ethyl-4-(pyrrolo[1,2-a]quinoxalin-4-yl)aniline]
- inhibition of D-loop activity of Saccharomyces cerevisiae Rad51 (in words) [5]: no significant inhibition
- inhibition of D-loop activity of Escherichia coli RecA (in words) [6]: no significant inhibition
- effect on SSA activity (in words) [7]: does not stimulate SSA
- appearance of RAD51 subnuclear foci in response to DNA damage (in words) [8]: does not inhibit
- influence on RAD51-ssDNA binding (in words) [1]: almost no impact
- D-loop inhibitory activity (in words) [4]: allow for D-loop inhibition
- sensitization of cancer cells to radiation, clonogenic survival (in words) [9]: significantly sensitizes

SMILES: c1ccc2c(c1)nc(-c1ccc(N3CCCC3)cc1)c1cccn12 [Compound 9i, 4-(4-(Pyrrolidin-1-yl)phenyl)pyrrolo[1,2-a]quinoxaline]
- influence on RAD51-ssDNA binding (in words) [1]: modest influence
- ssDNA binding IC50 [1]: Stim
- D-loop inhibitory activity (in words) [4]: significantly decreased

SMILES: c1ccc2c(c1)nc(-c1ccc(N3CCOCC3)cc1)c1cccn12 [Compound 9j, 4-(4-(Pyrrolo[1,2-a]quinoxalin-4-yl)phenyl)morpholine]
- D-loop inhibitory activity (in words) [4]: allow for D-loop inhibition

SMILES: COc1ccc2c(c1)nc(-c1ccc(O)cc1)c1cccn12 [Compound 12a, 4-(7-Methoxypyrrolo[1,2-a]quinoxalin-4-yl)phenol]
- influence on RAD51-ssDNA binding (in words) [1]: relatively strong ssDNA binding inhibition

SMILES: CN(C)c1ccc(-c2nc3cc(OC(C)(C)C(N)=O)ccc3n3cccc23)cc1 [Compound 16, 2-((4-(4-(Dimethylamino)phenyl)pyrrolo[1,2-a]quinoxalin-7-yl)-oxy)-2-methylpropanamide]
- influence on RAD51-ssDNA binding (in words) [1]: stimulators
- ssDNA binding IC50 [1]: Stim

SMILES: O=C1C(Cl)=C(N2CCOCC2)C(=O)N1c1ccc(Cl)c(Cl)c1 [RI-1]
- effect on SSA activity (in words) [10]: elevated levels of SSA activity

The next lines start with results.

- D-loop inhibitory activity (in words) [4]: moderate
SMILES: c1cncc(-c2nc3ccccc3n3cccc23)c1 [Compound 11a, 4-(Pyridin-3-yl)pyrrolo[1,2-a]quinoxaline]

- D-loop inhibitory activity (in words) [4]: moderate
SMILES: c1ccc2c(c1)nc(-c1ccncc1)c1cccn12 [Compound 11b, 4-(Pyridin-4-yl)pyrrolo[1,2-a]quinoxaline]

- influence on RAD51-ssDNA binding (in words) [1]: modest influence
- ssDNA binding IC50 [1]: Stim
- D-loop inhibitory activity (in words) [4]: weak
SMILES: C1=C(c2nc3ccccc3n3cccc23)CCCC1 [Compound 11c, 4-(Cyclohex-1-en-1-yl)pyrrolo[1,2-a]quinoxaline]

- influence on RAD51-ssDNA binding (in words) [1]: modest influence
- ssDNA binding IC50 [1]: Stim
- D-loop inhibitory activity (in words) [4]: weak
SMILES: c1ccc2c(-c3nc4ccccc4n4cccc34)cccc2c1 [Compound 11d, 4-(Naphthalen-1-yl)pyrrolo[1,2-a]quinoxaline]

- influence on RAD51-ssDNA binding (in words) [1]: stimulators
- ssDNA binding IC50 [1]: Stim
SMILES: COc1ccc2c(c1)nc(-c1ccc([N+](=O)[O-])cc1)c1cccn12 [Compound 12b, 7-Methoxy-4-(4-nitrophenyl)pyrrolo[1,2-a]quinoxaline]

- influence on RAD51-ssDNA binding (in words) [1]: only weakly influenced
SMILES: COc1ccc2c(c1)nc(-c1ccc(N)cc1)c1cccn12 [Compound 12c, 4-(7-Methoxypyrrolo[1,2-a]quinoxalin-4-yl)aniline]

- influence on RAD51-ssDNA binding (in words) [1]: modest effects
SMILES: Nc1ccc(-c2nc3cc(O)ccc3n3cccc23)cc1 [Compound 12f, 4-(4-Aminophenyl)pyrrolo[1,2-a]quinoxalin-7-ol]
- inhibitory activity in cell-based HR assay (in words) [3]: comparable or slightly less inhibitory activity

- influence on RAD51-ssDNA binding (in words) [1]: only weakly influenced
- ssDNA binding IC50 [1]: Stim
SMILES: CN(C)c1ccc(-c2nc3cc(O)ccc3n3cccc23)cc1 [Compound 12g, 4-(4-(Dimethylamino)phenyl)pyrrolo[1,2-a]quinoxalin-7-ol]
- inhibitory activity in cell-based HR assay (in words) [3]: comparable or slightly less inhibitory activity

- ssDNA binding IC50 [1]: Stim
- D-loop inhibitory activity (in words) [4]: nearly absent
SMILES: CN(C)c1ccc(-c2nc3cc(F)ccc3n3cccc23)cc1 [Compound 12j, 4-(7-Fluoropyrrolo[1,2-a]quinoxalin-4-yl)-N,N-dimethylaniline]

- ssDNA binding IC50 [1]: Stim
- D-loop inhibitory activity (in words) [4]: nearly absent
SMILES: CN(C)c1ccc(-c2nc3cc(F)c(F)cc3n3cccc23)cc1 [Compound 12m, 4-(7,8-Difluoropyrrolo[1,2-a]quinoxalin-4-yl)-N,N-dimethylaniline]

- D-loop inhibitory activity (in words) [4]: slight improvement
SMILES: COc1ccc2c(c1)nc(-c1cccnc1)c1cccn12 [Compound 13a, 7-Methoxy-4-(pyridin-3-yl)pyrrolo[1,2-a]quinoxaline]

- D-loop inhibitory activity (in words) [4]: slight improvement
SMILES: Oc1ccc2c(c1)nc(-c1cccnc1)c1cccn12 [Compound 13b, 4-(Pyridin-3-yl)pyrrolo[1,2-a]quinoxalin-7-ol]

- influence on RAD51-ssDNA binding (in words) [1]: stimulators
- ssDNA binding IC50 [1]: Stim
SMILES: CCCOc1ccc2c(c1)nc(-c1ccc(N)cc1)c1cccn12 [Compound 15a, 4-(7-Propoxypyrrolo[1,2-a]quinoxalin-4-yl)aniline]

- ssDNA binding IC50 [1]: Stim
SMILES: Nc1ccc(-c2nc3cc(OCCF)ccc3n3cccc23)cc1 [Compound 15b, 4-(7-(2-Fluoroethoxy)pyrrolo[1,2-a]quinoxalin-4-yl)aniline]
- influence on RAD51-ssDNA binding (in words) [1]: stimulators; also recorded: modest effects
